Experimental data from ChEMBL document CHEMBL4513216, “Probing the Open Global Health Chemical Diversity Library for Multistage-Active Starting Points for Next-Generation Antimalarials” (ACS Infect Dis, 2020).

Assay: Toxicity liver stage against HepG2, at 10uM
Format: cell-based
Parameters: test concentration 10 uM, cell line HepG2-A16-CD81EGFP
Settings: human, HepG2-A16-CD81EGFP cells; read-out: INHIBITION
In short: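 Uninfected HepG2-A16-CD81EGFP cells, 3 × 10^3 per well, 1536-well, plated on prespotted compound at 10 μM final, parasite-free screening media added to match infected plates; puromycin 10 μM positive, DMSO 0.5% negative; run in parallel with 48 h PbLuc assay at 37 °C, 5% CO2; viability by CellTiter-Glo luminescence, normalized to controls.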

Compound | cytotoxicity at 10 µM [%]
CN1CCC(N2CC[C@H](c3nc4ccc(C(F)(F)F)cc4[nH]3)C2)CC1 | -10.2
Cc1ccc(-c2ccc(=O)n(CC(=O)Nc3nccs3)n2)cc1 | -10.2
Cc1cccc2nc(CSCC(=O)Nc3nnc(C(C)C)s3)cc(=O)n12 | -3.95
CC(=O)N1N=C(c2ccco2)OC1C(=O)N(C)CCc1ccccc1 (stereo not given) | -0.0253
COc1cc2nc(C)n(CC(=O)NCCC(C)C)c(=O)c2cc1OC | -3.79
CSc1sc2c(O)cc(=O)[nH]c2c1C(N)=O | -2.1
COc1ccc(-n2nnc(C(=O)NCC3CCCCC3)n2)cc1 | 1.01
O=C(c1nnn(-c2ccccc2F)c1-c1ccccn1)N1CCSCC1 | 1.32
Cc1csc(NC(=O)C2CSCCC(=O)N2)n1 (stereo not given) | 4.14
c1ccc(COCC2CNCc3nccn3C2)nc1 (stereo not given) | 14.4
CS(=O)(=O)N1Cc2nc(C(=O)NCc3ccccc3)oc2C1 | -3.46
CCN(CC)c1ccc2ccc(C(=O)NC3CC3)cn12 | -2.6
CNC(=O)[C@H]1C[C@@H]2CN(C(=O)c3cscn3)C[C@@H]2N1S(C)(=O)=O | -5.17
COCC1CN(C(C)=O)CCN(c2cc(C)ncn2)C1 (stereo not given) | 4.96
O=C(O)C1(Cc2cc(-c3ccc(F)cc3F)no2)CCOCC1 | 3.37
CN1CCC(NC(=O)c2cc(Cl)cc(Br)c2O)C1=O (stereo not given) | 4.84
N#CC1COCCN1S(=O)(=O)c1ccc(F)c(Br)c1 (stereo not given) | 4.43
O=C1CCCN1CCCN1CCCC1Cn1cccn1 (stereo not given) | -1.82
N#Cc1ccc(CN2CCN(c3ccncc3Cl)CC2=O)cc1 | 4.64
CCn1cc(C(=O)N(C)Cc2c(F)cccc2Cl)cn1 | -4.66
CC(=O)N1CCC(C(=O)N2CCC(=Cc3cccc(F)c3)CC2)CC1 | 3.5
N#Cc1cccc(S(=O)(=O)NC(=O)c2csc(-c3ccco3)n2)c1 | 4.34
Cc1nc(-c2ccco2)ccc1C(=O)NCCCN1CCOCC1 | -4.02
CCc1nnc2n1CCN(CC(=O)N(CC)C1=CCCCC1)C2 | -0.0192
Cc1cccc(NC(=O)[C@@H]2CCCN2Cc2nnc(C(C)C)n2C)n1 | 5.81
Cc1ccccc1N1CCN(C(=O)c2cccnc2-n2cncn2)CC1 | 8.35
N#Cc1cccnc1NCCNC(=O)N1CCCC(N2CCCC2)C1 (stereo not given) | 7.61

Compound | cytotoxicity at 10 µM [%]
CCCN1CCC(CNC(=O)N2CCCC2c2c(C)n[nH]c2C)CC1 (stereo not given) | -0.686
O=C(NCCOc1ncc(Cl)cc1Cl)c1ccoc1 | 0.191
CCc1ccc(CCC(=O)NCc2nnc[nH]2)cc1 | 7.47
CC1CN(C(=O)c2ccnc(OCCN(C)C)c2)c2ccccc21 (stereo not given) | -0.343
CC(C)(C)OC(=O)N1CC(CC(=O)NCc2ccnc(C3CC3)c2)C1 | 5.54
CC(C1CC1)N(CC(=O)NC(=O)NC1CC1)C1CC1 (stereo not given) | 4.84
CCn1c(CN2CCOC(Cn3cncn3)C2)nc2c(F)cccc21 (stereo not given) | -5.42
Cc1csc(CN2CC(CO)Oc3ccccc32)n1 (stereo not given) | 6.62
O=C(Nc1cccs1)NC(CCCO)c1ccccc1 (stereo not given) | 9.18
O=C1C(Nc2nccn3cnnc23)CCCN1c1ccccc1Cl (stereo not given) | 9.05
O=C(Cc1ccccn1)N1CCN(CC2CC2)c2ncccc2C1 | 1.34
Cn1c(-c2ccc(F)cc2)cn2cc(C(=O)N3CCC(N)C3)nc2c1=O (stereo not given) | 4.43
CC1(C)CNC(=O)c2nc(CCN3CCCCC3CO)[nH]c2C1 (stereo not given) | -3.24
O=C1CCC2(CCN(CC[C@H](O)c3ccccc3)CC2)CN1CCO | -4
CCN1CC2(CCC1=O)CCN(Cc1cc(F)ccc1Cl)CC2 | 6.58
Cc1n[nH]c(C)c1CCN(C)c1ccc(-c2nc(C3CC3)no2)cn1 | 2.08
Cc1cc(C(=O)N2CCC3(CC(=O)NC3=O)C2)c(-c2ccccc2)o1 (stereo not given) | -3.15
COc1nc2c(cc1C(=O)NCc1noc(Cc3cccs3)n1)CCC2 | -6.36
Cc1ccc(C(=O)NCCC2CN(c3cnn(C)c(=O)c3)CCO2)s1 (stereo not given) | -1.38
O=C(c1cccc(O)c1)N1C[C@@H](CN2CCCCC2)[C@@H](CO)C1 | -2.88
CCN(C)C[C@@H]1CN(C(=O)NC2CCCCC2)C[C@@H]1CO | -1.53
O=C(NCCc1c[nH]cn1)c1ccccc1C1CCNC1 (stereo not given) | 12.8
Cc1nc(C(F)(F)F)nc(N2CCC(O)(C(=O)O)CC2)c1C | 10.4
Cc1nc(-c2cc(Cl)c3c(c2)CC(CN)O3)c[nH]1 (stereo not given) | -12.2
Cc1cc(C)n2nc(CC(=O)N[C@H]3C[C@H]4CN(C)CCN4C3)nc2n1 | -2.9
CC(C)Nc1cc(N2CCC(n3cc(C4CC4)nn3)CC2)ncn1 | 7.88
O=C(c1coc(CN2CCN(c3ccccc3F)CC2)n1)N1CCCC1 | 19.2

Compound | cytotoxicity at 10 µM [%]
Cc1cc(C)n(-c2ccc(C(=O)NCc3cncn3CC(C)C)cc2)n1 | -4.04
O=C1OCCN1Cc1ncnn1Cc1c(F)cccc1Cl | -1.26
CC(C)n1ccnc1C1CCCN(c2ccccn2)C1 (stereo not given) | 1.28
COc1ccc(CN(C)[C@@H]2CN(C(=O)c3cccs3)C[C@H]2O)cc1 | -0.619
Cn1cc(CCNC(=O)NCc2ccc3c(c2)OCCO3)cn1 | -10.7
Cc1cnn(CC2CCCN2C(=O)c2cccc3[nH]ncc23)c1 (stereo not given) | -10.8
Cc1ccc(C(=O)NS(=O)(=O)c2ccccc2C)c(=O)[nH]1 | -8.48
Cc1cc(OCC(=O)N2CCCC(c3ccn[nH]3)C2)no1 (stereo not given) | 0.0241
Cn1cnc2c1CCN(CCS(=O)(=O)c1ccccc1)C2 | -3.32
Cc1nc(C)n(CC2CN(CCCOc3ccccc3C)CCO2)n1 (stereo not given) | 5.63
CC(O)CN1CCC(CNCc2cccc(C(N)=O)c2)CC1 (stereo not given) | -8.99
Cc1nc(C)n(CC2CCCN2Cc2cscn2)n1 (stereo not given) | -2.05
CCn1cc(CN2C[C@@H]3CCCN3C[C@@H]2CCSC)cn1 | -13.9
CC(C)N(C)Cc1cnc2n1CCN(C(=O)Cc1ccccn1)C2 | -0.405
CN(C)CCNC(=O)C1Cc2nc(-c3ccccc3)sc2N1CC1CC1 (stereo not given) | 5.15
O=C(CO[C@@H]1CC[C@H]2[C@H]1OCCN2c1ncccn1)N1CCCC1 | -7.58
Cc1cc(C(=O)N2CCC3(CC2)COCCN(c2cccnc2)C3)[nH]n1 | -2.66
Cn1nc(Cn2cccc2)c2c1CN(Cc1ccoc1)C2 | 2.96
CCC1=N[C@@]2(CC[C@@H]3CN(CC4CC4)C[C@@H]32)C(=O)N1C | 0.153
c1ccc(CO[C@@H]2C[C@H]3CN(c4ncccn4)CCN3C2)nc1 | -7.49
NC(=O)N1CCC2(CCN(Cc3ccccn3)C2=O)C1 (stereo not given) | 3.39
COCCN1CCO[C@@H]2CN(Cc3ccc(C)s3)C[C@@H]2C1 | -8.81
CS(=O)(=O)N1C[C@H]2CCCN(Cc3cccs3)[C@H]2C1 | 7.69
Cc1noc(C)c1CN1CCO[C@H]2CN(C(=O)N3CCCC3)C[C@H]21 | 8.01
NC1CCC(NC(=O)c2ccc3nc(-c4ccc(F)cc4)cn3c2)CC1 (stereo not given) | -17.7
O=C1NCC2(CCC(C(=O)N3CCC(O)CC3)CC2)Oc2ccccc21 (stereo not given) | -21.7
